Results taken from ChEMBL document CHEMBL3526060, “Impact of hydrolysis-mediated clearance on the pharmacokinetics of novel anaplastic lymphoma kinase inhibitors” (Drug Metab Dispos, 2013).

Columns and labels:
[1] = AUC (0 to infinity) in CD-1 mouse at 2 mg/kg, iv administered as single bolus dose by LC-MS/MS analysis; type: ADME, organism-based; design: time infinity, dose 2 mg/kg, route intravenous; conditions: plasma
Outline: (§1)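 Single 2 mg/kg IV bolus via lateral tail vein to male CD-1 mice. Mice euthanized at 0.083–24 h, 3 per time point (27 animals); cardiac-puncture blood into heparin on ice, plasma spun at 4 °C and immediately extracted with acetonitrile/0.1% formic acid plus IS, LC-MS/MS. Noncompartmental CL = Dose/AUC0–inf, t1/2 = 0.693/k, Vss from AUMC/AUC, MRT = Vss/CL.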

[2] = Oral bioavailability in CD-1 mouse at 100 mg/kg administered through gavage by LC-MS/MS analysis relative to 2 mg/kg, iv dose; type: ADME, organism-based; conditions: in vivo
Outline: (§2)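 Male CD-1 mice, fasted overnight, food returned 2 h post-dose; single oral gavage at 20, 50 or 100 mg/kg. Terminal cardiac-puncture blood at 0.25, 0.5, 1, 2, 4, 6, 8, 24 h, 3 mice per time point; heparinized plasma extracted into acetonitrile/formic acid with IS, LC-MS/MS. Noncompartmental analysis: linear trapezoidal AUC extrapolated to infinity, CL/F, F relative to 2 mg/kg IV.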

[3] = Intrinsic clearance in CD-1 mouse liver microsomes at 0.1 uM by LC-MS/MS analysis in absence of NADPH; type: ADME; conditions: read-out: CLH
Outline: (§3)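 Liver microsomes (0.25 mg/mL protein, 0.1 M phosphate pH 7.4) from mouse, rat, dog or human; substrate 0.1 or 1 µM with 1 mM NADPH (mouse also without). Samples at 0, 10, 20, 30, 40 min into acetonitrile with tolbutamide, centrifuged, LC-MS/MS; CLint = (0.693/t1/2)/microsomal protein concentration.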

[4] = Intrinsic clearance in human liver microsomes at 0.1 uM by LC-MS/MS analysis in presence of NADPH; type: ADME; conditions: read-out: CLH; outline: as §3
[5] = Intrinsic clearance in human liver microsomes at 1 uM by LC-MS/MS analysis in presence of NADPH; type: ADME; conditions: read-out: CLH; outline: as §3
[6] = Fraction unbound in CD-1 mouse liver microsomes after 7 hrs by equilibrium dialysis method; type: ADME
Outline: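 Equilibrium dialysis of 0.25 mg/mL mouse liver microsomes in phosphate buffer against PBS, 7 h at 37 °C, 5% CO2, test compound 0.1, 0.5 or 2 µM, triplicate; LC-MS/MS; fraction unbound = buffer/microsome concentration.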

[7] = Mean residence time in CD-1 mouse at 2 mg/kg, iv administered as single bolus dose by LC-MS/MS analysis; type: ADME, organism-based; design: dose 2 mg/kg, route intravenous; conditions: in vivo; outline: as §1
[8] = Volume of distribution at steady state in CD-1 mouse at 2 mg/kg, iv administered as single bolus dose by LC-MS/MS analysis; type: ADME, organism-based; design: dose 2 mg/kg, route intravenous; conditions: in vivo, read-out: Vdss; outline: as §1
[9] = system: Plasma; test: Drug metabolism in CD-1 mouse plasma assessed as maximum intrinsic clearance for hydrolysis metabolite formation by LC-MS/MS analysis; type: ADME, cell-free
Outline: (§4)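 Mouse plasma depletion kinetics at 37 °C, substrate range 0.0023–5 µM, up to 3 h; samples quenched into acetonitrile/tolbutamide, LC-MS/MS. CLint per concentration from t1/2; apparent Vmax and Km fitted by nonlinear regression to Michaelis-Menten, formation rate simulated from fit; mean of two replicates.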

[10] = In vitro half life in CD-1 mouse plasma at 0.83 uM by LC-MS/MS analysis; type: ADME, cell-free
Outline: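 Screening stability: compound at 0.83 µM in mouse plasma at 37 °C, up to 3 h; timed aliquots quenched into acetonitrile with tolbutamide IS, centrifuged, LC-MS/MS; half-life from depletion, CLint = (0.693/t1/2)/plasma concentration.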

[11] = Apparent oral clearance in CD-1 mouse at 100 mg/kg, po administered through gavage by LC-MS/MS analysis; type: ADME, organism-based; design: dose 100 mg/kg, route oral; conditions: in vivo; outline: as §2
[12] = Apparent oral clearance in CD-1 mouse at 50 mg/kg, po administered through gavage by LC-MS/MS analysis; type: ADME, organism-based; design: dose 50 mg/kg, route oral; conditions: in vivo; outline: as §2
[13] = Intrinsic clearance in CD-1 mouse liver microsomes at 1 uM by LC-MS/MS analysis in absence of NADPH; type: ADME; conditions: read-out: CLH; outline: as §3
[14] = AUC (0 to infinity) in CD-1 mouse at 50 mg/kg, po administered through gavage by LC-MS/MS analysis; type: ADME, organism-based; design: time infinity, dose 50 mg/kg, route oral; conditions: plasma; outline: as §2
[15] = Intrinsic clearance in Beagle dog liver microsomes at 1 uM by LC-MS/MS analysis in presence of NADPH; type: ADME, Canis lupus familiaris; conditions: read-out: CLH; outline: as §3
[16] = Half life in CD-1 mouse at 2 mg/kg, iv administered as single bolus dose by LC-MS/MS analysis; type: ADME, organism-based; design: dose 2 mg/kg, route intravenous; conditions: in vivo; outline: as §1
[17] = system: Plasma; test: Metabolic stability in CD-1 mouse plasma assessed as hydrolysis product M1 [(1s,4s)-4-(2-amino-6-((4-(2-hydroxypropan-2-yl)piperidin-1-yl)methyl)-1H-benzo[d]imidazol-1-yl)-N-isopropylcyclohexanecarboxamide] formation at 5 uM after 20 mins by LC-MS/MS analysis; type: ADME, cell-free
[18] = Cmax in CD-1 mouse at 20 mg/kg, po administered through gavage by LC-MS/MS analysis; type: ADME, organism-based; design: dose 20 mg/kg, route oral; conditions: in vivo; outline: as §2
[19] = system: Mus musculus; test: Oral bioavailability in CD-1 mouse at 50 mg/kg administered through gavage by LC-MS/MS analysis relative to 2 mg/kg, iv dose; type: ADME, organism-based; conditions: in vivo; outline: as §2
[20] = Cmax in CD-1 mouse at 100 mg/kg, po administered through gavage by LC-MS/MS analysis; type: ADME, organism-based; design: dose 100 mg/kg, route oral; conditions: in vivo; outline: as §2
[21] = Intrinsic clearance in CD-1 mouse liver microsomes at 0.1 uM by LC-MS/MS analysis in presence of NADPH; type: ADME; conditions: read-out: CLH; outline: as §3
[22] = Half life in CD-1 mouse at 100 mg/kg, po administered through gavage by LC-MS/MS analysis; type: ADME, organism-based; design: dose 100 mg/kg, route oral; conditions: in vivo; outline: as §2
[23] = Tmax in CD-1 mouse at 50 mg/kg, po administered through gavage by LC-MS/MS analysis; type: ADME, organism-based; design: dose 50 mg/kg, route oral; conditions: in vivo; outline: as §2
[24] = Drug metabolism in CD-1 mouse NADPH-fortified liver microsomes assessed as hydrolysis metabolite formation rate by LC-MS/MS analysis; type: ADME
Outline: (§5)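 Mouse liver microsomes 0.25 mg/mL in 0.1 M phosphate pH 7.4, with or without 1 mM NADPH, substrate 0.0023–5 µM; sampling to 40 min into acetonitrile/IS, LC-MS/MS depletion. Hydrolysis Vmax/Km solved from no-NADPH incubations, then NADPH-dependent constants; metabolite formation rate simulated from fitted constants; duplicates.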

[25] = Half life in CD-1 mouse at 20 mg/kg, po administered through gavage by LC-MS/MS analysis; type: ADME, organism-based; design: dose 20 mg/kg, route oral; conditions: in vivo; outline: as §2
[26] = Intrinsic clearance in Sprague-Dawley rat liver microsomes at 0.1 uM by LC-MS/MS analysis in presence of NADPH; type: ADME; conditions: read-out: CLH; outline: as §3
[27] = Fraction unbound in CD-1 mouse plasma after 7 hrs by equilibrium dialysis method; type: ADME, cell-free
Outline: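 Mouse plasma pre-treated 20 min with 100 µM DFP to block hydrolysis, spiked at 0.1, 0.5 or 2 µM, equilibrium dialysis against PBS for 7 h at 37 °C, 5% CO2, triplicate; matrix-matched samples extracted with acetonitrile/IS, LC-MS/MS; fu = buffer/plasma concentration.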

[28] = AUC (0 to infinity) in CD-1 mouse at 20 mg/kg, po administered through gavage by LC-MS/MS analysis; type: ADME, organism-based; design: time infinity, dose 20 mg/kg, route oral; conditions: plasma; outline: as §2
[29] = Tmax in CD-1 mouse at 100 mg/kg, po administered through gavage by LC-MS/MS analysis; type: ADME, organism-based; design: dose 100 mg/kg, route oral; conditions: in vivo; outline: as §2
[30] = AUC (0 to infinity) in CD-1 mouse at 100 mg/kg, po administered through gavage by LC-MS/MS analysis; type: ADME, organism-based; design: time infinity, dose 100 mg/kg, route oral; conditions: plasma; outline: as §2
[31] = Drug metabolism in CD-1 mouse liver microsomes assessed as hydrolysis metabolite formation rate by LC-MS/MS analysis; type: ADME; outline: as §5
[32] = Plasma clearance in CD-1 mouse at 2 mg/kg, iv administered as single bolus dose by LC-MS/MS analysis; type: ADME, organism-based; design: dose 2 mg/kg, route intravenous; outline: as §1
[33] = Half life in CD-1 mouse at 50 mg/kg, po administered through gavage by LC-MS/MS analysis; type: ADME, organism-based; design: dose 50 mg/kg, route oral; conditions: in vivo; outline: as §2
[34] = Intrinsic clearance in Sprague-Dawley rat liver microsomes at 1 uM by LC-MS/MS analysis in presence of NADPH; type: ADME; conditions: read-out: CLH; outline: as §3
[35] = Intrinsic clearance in CD-1 mouse liver microsomes at 1 uM by LC-MS/MS analysis in presence of NADPH; type: ADME; conditions: read-out: CLH; outline: as §3
[36] = system: Plasma; test: Drug metabolism in CD-1 mouse plasma assessed as hydrolysis metabolite formation rate by LC-MS/MS analysis; type: ADME, cell-free; outline: as §4
[37] = Cmax in CD-1 mouse at 50 mg/kg, po administered through gavage by LC-MS/MS analysis; type: ADME, organism-based; design: dose 50 mg/kg, route oral; conditions: in vivo; outline: as §2
[38] = Apparent oral clearance in CD-1 mouse at 20 mg/kg, po administered through gavage by LC-MS/MS analysis; type: ADME, organism-based; design: dose 20 mg/kg, route oral; conditions: in vivo; outline: as §2
[39] = Oral bioavailability in CD-1 mouse at 20 mg/kg administered through gavage by LC-MS/MS analysis relative to 2 mg/kg, iv dose; type: ADME, organism-based; conditions: in vivo; outline: as §2
[40] = Tmax in CD-1 mouse at 20 mg/kg, po administered through gavage by LC-MS/MS analysis; type: ADME, organism-based; design: dose 20 mg/kg, route oral; conditions: in vivo; outline: as §2

Structure (SMILES): CC(C)NC(=O)[C@H]1CC[C@@H](n2/c(=N/C(=O)c3ccc(F)cc3)[nH]c3ccc(CN4CCC(C(C)(C)O)CC4)cc32)CC1
- AUC(0-inf) [1]: 0.627 µM·h
- bioavailability [2]: 120%
- microsomal CLint at 0.1 µM [3]: 805 µL/min/mg
- microsomal CLint at 0.1 µM [4]: 93 µL/min/mg
- microsomal CLint at 1 µM [5]: 67 µL/min/mg
- fraction unbound at 7 h [6]: 0.76
- MRT [7]: 0.474 h
- Vd [8]: 2.62 L/kg
- CL [9]: 71.4 uL/min.ml
- half-life at 0.83 µM [10]: 0.2 h
- CL/F [11]: 77.2 mL/min/kg
- CL/F [12]: 60.8 mL/min/kg
- microsomal CLint at 1 µM [13]: 50 µL/min/mg
- AUC(0-inf) [14]: 23.7 µM·h
- microsomal CLint at 1 µM [15]: 33 µL/min/mg
- half-life [16]: 1.05 h
- Drug metabolism [17]: metabolite_detected
- Cmax [18]: 0.782 µM
- F [19]: 151%
- Cmax [20]: 15.2 µM
- microsomal CLint at 0.1 µM [21]: 891 µL/min/mg
- half-life [22]: 2.17 h
- Tmax [23]: 1 h
- Vmax(app) [24]: 45.4 pmol/min/mg
- Km ([24]; read-out: Km(app)): 0.263 µM
- half-life [25]: 1.23 h
- microsomal CLint at 0.1 µM [26]: 14 µL/min/mg
- fraction unbound at 7 h [27]: 0.02
- AUC(0-inf) [28]: 1.31 µM·h
- Tmax [29]: 1 h
- AUC(0-inf) [30]: 37.4 µM·h
- Vmax(app) [31]: 82 pmol/min/mg
- Km ([31]; read-out: Km(app)): 0.0437 µM
- clearance [32]: 92 mL/min/kg
- half-life [33]: 2.3 h
- microsomal CLint at 1 µM [34]: 13 µL/min/mg
- microsomal CLint at 1 µM [35]: 110 µL/min/mg
- Vmax(app) [36]: 19.7 pmol/min/mL
- Km ([36]; read-out: Km(app)): 0.276 µM
- Cmax [37]: 10.7 µM
- CL/F [38]: 437 mL/min/kg
- bioavailability [39]: 21.1%
- Tmax [40]: 0.25 h
